This is a sample that favours compounds with a hit; in the whole collection about 4.7% have one here.
AHR act – activates the human aryl hydrocarbon receptor; P35869; activation, % at 5 µM; AHR-responsive luciferase reporter cells, luminescence; 2.5% of 320,000 active; AID 2796; in the data active = activation above about 47%;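 note: 0% = vehicle wells and 100% = reference agonist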
MC4R barr agon – activates human MC4R beta-arrestin recruitment. P32245. U2OS MC4R beta-arrestin complementation, luminescence; percent of melanotan II response, DMSO zero. activation, % at 8.9 µM. 0.98% of 360,000 active. AID 540308;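 active = activation above a per-plate cutoff, the mean activation of sample wells on that plate plus 3 SD, cut at about 8% in these data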
FXN GAA850 act – activators of GAA850 frataxin (FXN) promoter | HEK293 lucGAA850 FXN promoter luciferase reporter, 24 h; percent of 10 µM SAHA response | activation, % at 6 µM | 0.56% of 360,000 active | AID 540364;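 active = activation above the average of all compounds screened plus 3 SD, cutoff fixed separately per campaign, cut at about 7.5% in these data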;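 note: 0% = DMSO wells and 100% = 10 µM SAHA wells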
HTR2A ag – agonists of mouse serotonin 5-HT2A receptor (HTR2A). P35363. CHO-K1 mHTR2A beta-arrestin complementation, luminescence; percent of 30 µM serotonin response. 0.66% of 360,000 active. activation, % at 7.6 µM;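 active = activation above a run cutoff, the mean activation of all tested compounds plus 3 SD, cut at about 14% in these data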;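 note: 0% = plate median of compound wells and 100% = 30 µM serotonin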
MC4R antag cAMP – human MC4R antagonism in cAMP assay. MC4R-expressing cells, MTII-stimulated cAMP, LANCE TR-FRET. 0.48% of 360,000 active. inhibition, % at 6.5 µM;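 active = inhibition above its plate's cutoff, the mean of tested wells on that plate plus 3 SD, cut at about 29% in these data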;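 note: 0% = Melanotan II alone and 100% = Melanotan II plus saturating MCL0020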
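System: U2OS-MC4R stable cell line; Technique: Eu-cAMP/anti-cAMP TR-FRET, emission 671 nm; Repeats: single well per compound; Also added: Melanotan II; Dosing: one concentration, 6.5 µM nominal; Schedule: 30-min compound, 1-h challenge, 1-h detection, room temperature.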
AHR act confirm – human AHR activation, confirmation; shares compounds with AHR act; human cells, AHR-responsive luciferase reporter, luminescence; activation, % at 9 µM; 87% of 2,300 active; AID 2845; in the data active = activation above about 49%;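 note: HepG2 hepatoma cells carrying a DRE-driven firefly luciferase reporter; 0% = vehicle wells and 100% = reference agonist wells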
PXR counter – activates human PXR in AHR activator counter-screen | shares compounds with AHR act | cell-based PXR reporter, luciferase luminescence | activation, % at 11.6 µM | 88% of 2,300 active; in the data active = activation above about 11%;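 note: human hepatoma DPX-2 cells expressing full-length human PXR; 0% = DMSO and 100% = reference agonist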
Target sequence (O75469 whole entry, looked up): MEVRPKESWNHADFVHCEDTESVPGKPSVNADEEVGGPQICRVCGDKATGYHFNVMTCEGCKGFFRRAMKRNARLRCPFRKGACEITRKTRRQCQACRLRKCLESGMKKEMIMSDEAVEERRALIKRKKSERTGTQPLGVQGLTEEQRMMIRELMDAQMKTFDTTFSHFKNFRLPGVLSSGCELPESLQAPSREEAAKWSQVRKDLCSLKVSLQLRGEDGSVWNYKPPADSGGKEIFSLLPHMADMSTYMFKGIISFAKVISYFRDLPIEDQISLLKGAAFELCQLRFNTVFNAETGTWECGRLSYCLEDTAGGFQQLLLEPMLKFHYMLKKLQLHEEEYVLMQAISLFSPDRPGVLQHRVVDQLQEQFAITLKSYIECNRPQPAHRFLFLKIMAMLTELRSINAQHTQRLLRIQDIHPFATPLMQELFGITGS
The depositor's hits bear a star.

CC(=O)c1ccc(NC(=O)COC(=O)CCN2C(=O)c3cccc([N+](=O)[O-])c3C2=O)cc1 was read as AHR act -2, MC4R barr agon -4, FXN GAA850 act 0, HTR2A ag -2 and MC4R antag cAMP 22.
For Cc1nc(NC(=O)c2ccc(Cl)cc2)nc2cc3c(cc12)OCO3 the results were AHR act 91*, MC4R barr agon -2, FXN GAA850 act 3, HTR2A ag 0, MC4R antag cAMP 7, AHR act confirm 71* and PXR counter 17*.
Screening Cc1csc2nc(O)c(C(=O)NCCCc3ccccc3)c(=O)n12 returned AHR act 2, MC4R barr agon 2, FXN GAA850 act 1, HTR2A ag 6 and MC4R antag cAMP 4.
Screening O=[N+]([O-])c1cccc2ccc(/C=C/c3cccc(Br)c3)nc12 returned AHR act 175*, MC4R barr agon -3, FXN GAA850 act 4, HTR2A ag 3, MC4R antag cAMP 3, AHR act confirm 121* and PXR counter 25*.
Screening O=c1cc(-c2ccco2)oc2c1ccc1ccccc12 returned AHR act 79*, MC4R barr agon 5, FXN GAA850 act 2, HTR2A ag 2, MC4R antag cAMP 2, AHR act confirm 61* and PXR counter 25*.
O=C(Nc1ccc2c(c1)OCO2)c1ccc(S(=O)(=O)NCC2CCCO2)cc1 (stereo not given) was read as AHR act 84*, MC4R barr agon -1, FXN GAA850 act 1, HTR2A ag 4, MC4R antag cAMP 2, AHR act confirm 14 and PXR counter 21*.
For CCc1ccc(OCC(=O)Nc2cccc3nsnc23)cc1 the results were AHR act 4, MC4R barr agon 1, FXN GAA850 act 4, HTR2A ag 3 and MC4R antag cAMP 2.
`CCc1nc(Nc2ccccc2F)c2oc3ccccc3c2n1` gave AHR act 94*, MC4R barr agon 1, FXN GAA850 act 4, HTR2A ag -9, MC4R antag cAMP -2, AHR act confirm 95* and PXR counter 42*.
Screening COc1ccccc1C(=O)NCC(=O)N/N=C/c1cn[nH]c1-c1ccccc1 returned AHR act 156*, MC4R barr agon -3, FXN GAA850 act 0, HTR2A ag -1, MC4R antag cAMP -32, AHR act confirm 111* and PXR counter 12*.
Screening COc1ccc(CCNc2nc(-c3ccccn3)cs2)cc1OC returned AHR act 85*, MC4R barr agon -1, FXN GAA850 act -8, HTR2A ag -4, MC4R antag cAMP 10, AHR act confirm 80* and PXR counter 27*.
COc1ccc(S(=O)(=O)N2CCOCC2)cc1NC(=O)CN1C(=O)NC2(CCCCC2C)C1=O (stereo not given) was read as AHR act 1, MC4R barr agon -2, FXN GAA850 act 0, HTR2A ag 1 and MC4R antag cAMP 3.
Screening CC(C)c1ccc(S(=O)(=O)/N=C2\C=C(NS(=O)(=O)c3ccccc3)C(=O)c3ccccc32)cc1 returned AHR act 83*, MC4R barr agon 2, FXN GAA850 act 0, HTR2A ag 2, MC4R antag cAMP 7, AHR act confirm 20 and PXR counter 130*.
Screening CC1(C(=O)NCc2ccc(Cl)cc2)CCN1C(=O)Cc1ccc(Cl)cc1Cl (stereo not given) returned MC4R barr agon -2, FXN GAA850 act 0, HTR2A ag -9 and MC4R antag cAMP -10.
Screening Cc1ccc(C(=O)COc2nc(C)cc(C)c2C#N)cc1 returned AHR act 46, MC4R barr agon 4, FXN GAA850 act -1, HTR2A ag 6 and MC4R antag cAMP 2.
`CSc1ncccc1C(=O)N1CCN(S(=O)(=O)c2ccc3c(c2)OCCO3)CC1` gave AHR act 3, MC4R barr agon -5, FXN GAA850 act -1, HTR2A ag 10 and MC4R antag cAMP 14.
For Cn1c(=O)c([N+](=O)[O-])c(NCc2ccc3c(c2)OCO3)c2ccccc21 the results were AHR act 89*, MC4R barr agon 0, FXN GAA850 act 2, HTR2A ag -4, MC4R antag cAMP -11, AHR act confirm 99* and PXR counter 86*.
For Nc1ccccc1-n1nc2ccc3ccccc3c2n1 the results were MC4R barr agon 3, FXN GAA850 act 5, HTR2A ag -2 and MC4R antag cAMP 2.
O=C(c1cc(-c2ccc(O)cc2)on1)N1CCN(c2ccccc2)CC1 was read as AHR act 11, MC4R barr agon 2, FXN GAA850 act 1, HTR2A ag 3 and MC4R antag cAMP -8.
`COc1ccc(N2CCN(C(=O)c3cc4c(-c5ccc(Cl)cc5)nn(C)c4s3)CC2)cc1` gave AHR act 90*, MC4R barr agon 0, FXN GAA850 act 1, HTR2A ag 1, MC4R antag cAMP 6, AHR act confirm 121* and PXR counter 33*.
For c1ccc(OCCOc2ncnc3sccc23)cc1 the results were AHR act 138*, MC4R barr agon -1, FXN GAA850 act 5, HTR2A ag -3, MC4R antag cAMP 10, AHR act confirm 121* and PXR counter 45*.
Screening N#Cc1ccccc1S(=O)(=O)N1CCN(C(=O)CN(Cc2ccco2)Cc2cccs2)CC1 returned MC4R barr agon -1, FXN GAA850 act 2, HTR2A ag -4 and MC4R antag cAMP 3.
CS(=O)(=O)N(CC(=O)Nc1cccc([N+](=O)[O-])c1)c1ccccc1 was read as AHR act 90*, MC4R barr agon -2, FXN GAA850 act 2, HTR2A ag 9, MC4R antag cAMP -1, AHR act confirm 48* and PXR counter 83*.
For Cc1cc(C)c(C#N)c(OCC(=O)c2ccc(Br)cc2)n1 the results were AHR act 101*, MC4R barr agon 0, FXN GAA850 act 0, HTR2A ag 1, MC4R antag cAMP -8, AHR act confirm 106* and PXR counter 20*.
`Cc1nc(-c2ccccc2)sc1-c1ccn[nH]1` gave AHR act 12, MC4R barr agon -3, FXN GAA850 act 5, HTR2A ag 1 and MC4R antag cAMP -5.
COc1cc(-c2nc(-c3ccc(Br)o3)no2)cc(OC)c1OC was read as AHR act 91*, MC4R barr agon -1, FXN GAA850 act 0, HTR2A ag 2, MC4R antag cAMP 2, AHR act confirm 84* and PXR counter 14*.
`Cc1ccccc1CN1C(=O)[C@H]2Cc3c([nH]c4ccccc34)C(C)(C)N2C1=O` gave AHR act 6, MC4R barr agon 0, FXN GAA850 act -4, HTR2A ag 8 and MC4R antag cAMP 14.
Screening CCCC(=O)Nc1nc(C)c(-c2csc(Nc3cc(OC)ccc3OC)n2)s1 returned AHR act 85*, MC4R barr agon 1, FXN GAA850 act -1, HTR2A ag -6, MC4R antag cAMP 11, AHR act confirm 76* and PXR counter 45*.
`Cc1cc(C(=O)Nn2c(-c3ccc(Br)cc3)nc3ccccc3c2=O)ccc1[N+](=O)[O-]` gave AHR act 83*, MC4R barr agon 1, FXN GAA850 act -1, HTR2A ag 2, MC4R antag cAMP 7, AHR act confirm 48* and PXR counter 49*.

Screening data from PubChem BioAssay.
